From ChEMBL document CHEMBL3259569 (J Med Chem, 2014)
The source made the active and inactive calls. The calls are words filed in the database; no cut-off is given here.

Columns and labels:
Histone deacetylase = test: Inhibition of HDAC in human HeLa cell nuclear extract using Boc-Lys(Ac)-AMC as substrate after 30 mins by fluorimetric analysis; assay type: protein assay
KB = test: Cytotoxicity against human KB cells by MTT assay; assay type: functional, cell-based
[1] = Cytotoxicity against human H460 cells by MTT assay; assay type: functional, cell-based; conditions: NCI-H460
Summary of the method: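 Antiproliferative IC50 in H460 cells; mean ± SD of at least three independent experiments.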

PC-3 = test: Cytotoxicity against human PC3 cells by MTT assay; assay type: functional, cell-based
HCT-116 [2] = test: Cytotoxicity against human HCT116 cells by MTT assay; assay type: functional, cell-based
Histone deacetylase 1 = Histone deacetylase 1 (Homo sapiens, UniProt Q13547); test: Inhibition of HDAC1 (unknown origin) using RHKK(Ac) (379 to 382) p53 peptide as substrate by fluorescence assay
Histone deacetylase 1, sequence (Q13547 whole entry): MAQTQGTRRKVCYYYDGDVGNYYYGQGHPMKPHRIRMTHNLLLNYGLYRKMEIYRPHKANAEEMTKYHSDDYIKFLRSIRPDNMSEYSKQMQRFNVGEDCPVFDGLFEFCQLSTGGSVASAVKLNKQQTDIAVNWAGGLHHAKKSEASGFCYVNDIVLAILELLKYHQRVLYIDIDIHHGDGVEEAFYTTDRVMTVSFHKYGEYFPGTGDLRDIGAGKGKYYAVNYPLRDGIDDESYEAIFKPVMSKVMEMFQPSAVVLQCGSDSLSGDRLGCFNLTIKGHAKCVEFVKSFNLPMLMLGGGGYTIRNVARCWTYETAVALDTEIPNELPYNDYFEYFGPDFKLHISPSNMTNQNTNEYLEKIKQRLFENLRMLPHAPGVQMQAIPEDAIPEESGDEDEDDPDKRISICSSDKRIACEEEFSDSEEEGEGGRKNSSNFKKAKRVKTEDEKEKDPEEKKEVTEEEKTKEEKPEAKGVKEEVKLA

[3] = target: T1, Protein deacetylase HDAC6 (Homo sapiens, UniProt Q9UBN7); test: Inhibition of HDAC6 (unknown origin) using RHKK(Ac) (379 to 382) p53 peptide as substrate by fluorescence assay
T1 sequence (Q9UBN7 whole entry): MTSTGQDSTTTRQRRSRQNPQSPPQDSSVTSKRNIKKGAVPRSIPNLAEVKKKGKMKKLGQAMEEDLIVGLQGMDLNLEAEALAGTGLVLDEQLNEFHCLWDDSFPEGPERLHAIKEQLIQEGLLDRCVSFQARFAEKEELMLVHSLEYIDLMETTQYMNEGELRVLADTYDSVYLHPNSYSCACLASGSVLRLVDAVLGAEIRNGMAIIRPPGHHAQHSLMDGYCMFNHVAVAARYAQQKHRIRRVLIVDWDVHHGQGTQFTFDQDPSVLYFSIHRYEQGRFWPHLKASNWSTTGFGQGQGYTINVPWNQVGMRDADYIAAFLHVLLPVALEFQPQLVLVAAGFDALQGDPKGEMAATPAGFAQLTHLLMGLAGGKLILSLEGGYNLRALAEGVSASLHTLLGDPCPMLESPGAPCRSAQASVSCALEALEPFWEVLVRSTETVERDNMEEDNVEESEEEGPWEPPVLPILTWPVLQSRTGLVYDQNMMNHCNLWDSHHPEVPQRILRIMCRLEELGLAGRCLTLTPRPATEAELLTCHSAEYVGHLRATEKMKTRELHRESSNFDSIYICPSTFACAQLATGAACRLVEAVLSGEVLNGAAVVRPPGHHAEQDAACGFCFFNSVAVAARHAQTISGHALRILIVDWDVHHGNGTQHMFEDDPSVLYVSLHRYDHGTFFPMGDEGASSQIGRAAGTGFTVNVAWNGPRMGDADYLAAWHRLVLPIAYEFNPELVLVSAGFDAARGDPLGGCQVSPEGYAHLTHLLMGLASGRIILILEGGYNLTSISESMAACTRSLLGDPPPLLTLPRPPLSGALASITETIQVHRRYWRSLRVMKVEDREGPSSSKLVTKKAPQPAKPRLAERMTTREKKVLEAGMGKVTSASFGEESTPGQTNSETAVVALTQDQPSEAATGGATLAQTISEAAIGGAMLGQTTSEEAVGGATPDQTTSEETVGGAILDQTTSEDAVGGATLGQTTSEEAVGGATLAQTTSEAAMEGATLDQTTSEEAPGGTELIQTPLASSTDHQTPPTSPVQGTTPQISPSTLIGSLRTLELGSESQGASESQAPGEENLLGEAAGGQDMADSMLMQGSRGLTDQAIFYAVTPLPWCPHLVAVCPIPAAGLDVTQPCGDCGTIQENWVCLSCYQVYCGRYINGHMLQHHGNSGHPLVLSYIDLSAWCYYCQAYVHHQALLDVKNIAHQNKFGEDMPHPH

HCT-116 [4] = test: Induction of apoptosis in human HCT116 cells assessed as increase in p53 protein level at 0.1 to 3 uM after 24 hrs by immunoblotting analysis; assay type: functional, cell-based
HCT-116 [5] = test: Induction of apoptosis in human HCT116 cells assessed as accumulation at sub-G1 phase after 24 hrs by propidium iodide staining-based flow cytometric analysis; assay type: functional, cell-based
Summary of the method: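 HCT116 cells treated with indicated concentrations for 24 h; DNA content analyzed by flow cytometry for cell cycle distribution and sub-G1 fraction; means of at least three independent experiments.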

HCT-116 [6] = test: Induction of apoptosis in human HCT116 cells assessed as accumulation at sub-G1 phase at 1 uM by propidium iodide staining-based flow cytometric analysis; assay type: functional, cell-based; conditions: TDE = time-dependent effect
Summary of the method: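 HCT116 cells exposed to 1 μM compound for varying time intervals; sub-G1 population quantified by flow cytometry.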

[7] = Oral bioavailability in ICR mouse at 10 mg/kg by LC-MS/MS analysis; assay type: ADME, organism-based; conditions: in vivo
A549 = test: Cytotoxicity against human A549 cells by MTT assay; assay type: functional, cell-based

| SMILES | IC50 (Histone deacetylase) [nM] | IC50 (Histone deacetylase 1) [nM] | IC50 [3] [nM] | bioavailability [7] [%] | IC50 (KB) [nM] | IC50 [1] [nM] | IC50 (PC-3) [nM] | IC50 (HCT-116 [2]) [nM] | Activity (HCT-116 [4]) | Activity (HCT-116 [5]) | Activity (HCT-116 [6]) | IC50 (A549) [nM] |
| --- | --- | --- | --- | --- | --- | --- | --- | --- | --- | --- | --- | --- |
| O=C(/C=C/c1cccc(S(=O)(=O)N2CCc3cccnc32)c1)NO | 600 |  |  |  | 1290 | 1820 | 4110 | 2040 |  |  |  |  |
| O=C(/C=C/c1ccc(S(=O)(=O)n2ncc3ccccc32)cc1)NO | 500 |  |  |  | 1830 | 2790 | 3360 | 3340 |  |  |  |  |
| O=C(/C=C/c1cccc(S(=O)(=O)n2ccc3ccncc32)c1)NO | 480 | 4850 | 280 |  | 610 | 560 | 1110 | 1210 |  |  |  |  |
| O=C(CCCCCCC(=O)Nc1ccccc1)NO [VORINOSTAT] |  |  |  | 8.33 |  | 820 |  |  | inactive | Dose-dependent effect | tde | 1540 |
| O=C(/C=C/c1ccc(S(=O)(=O)N2CCc3cccnc32)cc1)NO | 850 |  |  |  | 1520 | 1980 | 3640 | 1730 |  |  |  |  |

The next lines start with results.

| IC50 (Histone deacetylase) [nM] | IC50 (Histone deacetylase 1) [nM] | IC50 [3] [nM] | bioavailability [7] [%] | SMILES | IC50 (KB) [nM] | IC50 [1] [nM] | IC50 (PC-3) [nM] | IC50 (HCT-116 [2]) [nM] | Activity (HCT-116 [4]) | Activity (HCT-116 [5]) | Activity (HCT-116 [6]) | IC50 (A549) [nM] |
| --- | --- | --- | --- | --- | --- | --- | --- | --- | --- | --- | --- | --- |
| 240 |  |  |  | O=C(/C=C/c1ccc(S(=O)(=O)n2ccc3cccnc32)cc1)NO | 870 | 910 | 1240 | 1010 |  |  |  |  |
| 560 |  |  |  | O=C(/C=C/c1ccc(S(=O)(=O)n2ccc3ccncc32)cc1)NO | 1240 | 1670 | 1970 | 1920 |  |  |  |  |
| 510 |  |  |  | O=C(/C=C/c1cccc(S(=O)(=O)n2ccc3ccccc32)c1)NO | 2920 | 3010 | 4010 | 2470 |  |  |  |  |
| 230 |  |  |  | O=C(/C=C/c1cccc(S(=O)(=O)n2ncc3ccccc32)c1)NO | 1260 | 1210 | 3210 | 1120 |  |  |  |  |
